pIC50: −log10 of the molar value.
Tests used:
Assay type in all cases: functional, cell-based; call rule not given here
[1] = tested on: KB; assay: Cytotoxicity against human KB cells by SRB staining-based fluorescence cytometry; settings: for pIC50: Homo sapiens, KB, read-out: IC50; for IC50: kb
Method in brief: (§1)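 Cytotoxicity assay run with camptothecin as the reference anticancer standard.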

[2] = tested on: MCF7; assay: Cytotoxicity against human MCF7 cells by SRB staining-based fluorescence cytometry; settings: for pIC50: Homo sapiens, MCF7, read-out: IC50; for IC50: mcf7; method in brief: as §1
[3] = tested on: HT-29; assay: Cytotoxicity against human HT-29 cells by SRB staining-based fluorescence cytometry; settings: for pIC50: Homo sapiens, HT-29, read-out: IC50; for IC50: ht-29; method in brief: as §1
[4] = tested on: HeLa; assay: Cytotoxicity against human HeLa cells by SRB staining-based fluorescence cytometry; settings: for pIC50: Homo sapiens, HeLa, read-out: IC50; for IC50: hela; method in brief: as §1

`COc1ccccc1/C=C/C[C@@]1(O)C=CC(=O)CC1` gave a pIC50 [1] of 4.15, a pIC50 [2] of 4.31 and a pIC50 [3] of 4.75. It also gave a pIC50 [4] of 4.27.
`CO[C@H]1CC(=O)CC[C@@]1(O)C/C=C/c1ccccc1` gave a pIC50 [1] of 4.07, a pIC50 [2] of 4.36 and a pIC50 [3] of 4.32. For the same compound, the pIC50 [4] was 4.27.
In the case of `COc1c(O)ccc([C@@H]2C=Cc3cc(O)ccc3O2)c1OC`, the IC50 [1] was “Not Active”, the IC50 [2] was “Not Active” and the IC50 [3] was “Not Active”. For the same compound, the IC50 [4] was “Not Active”.
For `COc1ccc([C@@H]2COc3c(ccc(O)c3C/C=C(\C)CCC=C(C)C)C2)cc1`, the IC50 [1] was “Not Active”, the IC50 [2] was “Not Active” and the IC50 [3] was “Not Active”. For the same compound, the IC50 [4] was “Not Active”.
Work on `COc1cc(O)c2c(c1)O[C@H](c1ccccc1)[C@@H](O)C2=O` yielded a pIC50 [1] of 4.13, a pIC50 [2] of 4.31 and a pIC50 [3] of 4.33. It also gave a pIC50 [4] of 4.10.
In the case of `COc1ccc2c(c1O)OC[C@@H]1c3cc4c(cc3O[C@H]21)OCO4`, the IC50 [1] was “Not Active”, the IC50 [2] was “Not Active” and the IC50 [3] was “Not Active”. The IC50 [4] was “Not Active”.
With `O=C1C=C[C@](O)(C/C=C/c2ccccc2)CC1` [(1'R)-CANDENATENIN B] the pIC50 [1] was 4.08, the pIC50 [2] was 4.26 and the pIC50 [3] was 4.71. It also gave a pIC50 [4] of 4.25.
With `CC[C@@]1(O)C(=O)OCc2c1cc1n(c2=O)Cc2cc3ccccc3nc2-1` [CAMPTOTHECIN] the pIC50 [1] was 5.91, the pIC50 [2] was 5.91 and the pIC50 [3] was 5.91. It also gave a pIC50 [4] of 5.91.
`COc1ccc(/C=C/Cc2ccc(O)c(OC)c2OC)cc1O` [CANDENATENIN A] was tested, and the pIC50 [1] was 4.37, the pIC50 [2] was 4.13 and the pIC50 [3] was 4.39. It also gave a pIC50 [4] of 4.10.
In the case of `COc1ccc2c(c1C/C=C(\C)CCC=C(C)C)OC[C@@H]1c3cc4c(cc3O[C@H]21)OCO4` [NUTIDUCOL], the IC50 [1] was “Not Active”, the IC50 [2] was “Not Active” and the IC50 [3] was “Not Active”. The IC50 [4] was “Not Active”.
With `CC(C)=CCC/C(C)=C/Cc1c(O)cc(O)c2c1O[C@H](c1ccc(O)cc1)CC2=O` [SOPHORAFLAVANONE A] the IC50 [1] was “Not Active”, the IC50 [2] was “Not Active” and the IC50 [3] was “Not Active”. The IC50 [4] was “Not Active”.

Source: ChEMBL document CHEMBL1154212, “Candenatenins A-F, phenolic compounds from the heartwood of Dalbergia candenatensis” (J Nat Prod, 2009)
